This note sets out measurements from ChEMBL document CHEMBL4196201, “Discovery of N-(4-{[5-Fluoro-7-(2-methoxyethoxy)quinazolin-4-yl]amino}phenyl)-2-[4-(propan-2-yl)-1 H-1,2,3-triazol-1-yl]acetamide (AZD3229), a Potent Pan-KIT Mutant Inhibitor for the Treatment of Gastrointestinal Stromal Tumors” (J Med Chem, 2018).

Converted amounts (≈) assume the structure as drawn. The source made the active and inactive calls.

Data set [1] is described as follows: Solubility in pH 6.5 phosphate buffer at 37 degC. The class given is physicochemical. The procedure, abridged: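 Solubility of crystalline Form A was measured in pH6.5 phosphate buffer at 37°C.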
Data set [2] in a line: Protein binding in rat plasma assessed as unbound fraction level. The class given is ADME, cell-free.
The nature of data set [3]: Protein binding in dog plasma assessed as unbound fraction level. Format: ADME, cell-free, Canis lupus familiaris.
The nature of data set [4]: Intrinsic clearance in human hepatocytes assessed per million cells. Format: ADME, cell-based, Hepatocyte. As to conditions: read-out: CLH.
Data set [5] can be described thus: Volume of distribution at steady state in CD1 mouse at 10 umol/kg, iv. The class given is ADME, organism-based. The settings on record: in vivo, read-out: Vdss. The procedure, abridged:
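PK in CD1 mice given an iv dose of 10 μMol/kg, alongside a separate oral dose of 21 μMol/kg. Clearance, Vdss, half-life and oral bioavailability were derived from these profiles.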

Data set [6] can be described thus: Half life in CD1 mouse at 21 umol/kg, po. The class given is ADME, organism-based. The settings on record: in vivo. A digest of the protocol: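 PK was run in CD1 mice with an iv dose of 10 μMol/kg and an oral dose of 21 μMol/kg. Cl, Vdss, t1/2 and F% were derived.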
Data set [7] can be described thus: Clearance in Han Wistar rat at 1 umol/kg, iv. The class given is ADME, organism-based. As to conditions: in vivo. A digest of the protocol:
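PK was run in Han Wistar rats with an iv dose of 1 μMol/kg and an oral dose of 2.1 μMol/kg. Cl, Vdss, t1/2 and F% were derived.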

Data set [8] can be described thus: Clearance in dog rat at 1 umol/kg, iv. As to conditions: in vivo. Format: ADME, organism-based, Canis lupus familiaris.
Data set [9] in a line: Half life in dog rat at […], po. The settings on record: in vivo. Format: ADME, organism-based, Canis lupus familiaris.
The subject of data set [10] is Mus musculus. Nature of the data set: Inhibition of Kit exon 11 deletion (557 to 558 residues) and D816H mutant (unknown origin) transfected in mouse BA/F3 cells allografted in CB17 SCID mouse assessed as reduction in ERK phosphorylation at 20 mg/kg, po administered as single dose measured after 8 hrs. Format: functional, organism-based. The procedure, abridged:
(§1)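 A single 20 mg/kg p.o. dose was given to mice carrying exon 11 del/D816H Ba/F3 allografts. Tumor pKIT, pERK and pAKT were measured over a timecourse, with free compound cover tracked in the same study.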

Data set [11] relates to Mus musculus. Nature of the data set: Inhibition of Kit exon 11 deletion (557 to 558 residues) and D816H mutant phosphorylation (unknown origin) transfected in mouse BA/F3 cells allografted in CB17 SCID mouse at 20 mg/kg, po administered as single dose measured after 24 hrs. The class given is functional, organism-based. A digest of the protocol: as §1
Data set [12] has as its system Mus musculus. In words: Inhibition of Kit exon 11 deletion (557 to 558 residues) and D816H mutant (unknown origin) transfected in mouse BA/F3 cells allografted in CB17 SCID mouse assessed as reduction in ERK phosphorylation at 20 mg/kg, po administered as single dose measured after 24 hrs. Format: functional, organism-based. A digest of the protocol: as §1
The subject of data set [13] is BaF3. Nature of the data set: Antitumor activity against mouse BA/F3 cells expressing Kit exon 11 deletion (557 to 558 residues) and D816H mutant (unknown origin) allografted in CB17 SCID mouse assessed as inhibition of tumor growth at 2 mg/kg, po bid measured on last day of dosing. As to conditions: read-out: TGI. Format: functional. The procedure, abridged: (§2)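 Ba/F3 cells bearing the KIT exon 11 del/D816H or exon 11 del/V654A mutation were grown as allografts in mice. Compounds were given p.o. once (QD) or twice daily (BD), and vehicle was given BD p.o. Tumor growth inhibition and regression (%) were taken on the last day of dosing. p-values were calculated relative to vehicle.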

Data set [14] relates to BaF3. In words: Antitumor activity against mouse BA/F3 cells expressing Kit exon 11 deletion (557 to 558 residues) and V654 mutant (unknown origin) allografted in CB17 SCID mouse assessed as inhibition of tumor growth at 2 mg/kg, po bid measured on last day of dosing. The class given is functional. The settings on record: read-out: TGI. The procedure, abridged:
as §2

Data set [15] concerns BaF3. Nature of the data set: Antitumor activity against mouse BA/F3 cells expressing Kit exon 11 deletion (557 to 558 residues) and V654 mutant (unknown origin) allografted in CB17 SCID mouse assessed as inhibition of tumor growth at 20 mg/kg, po bid measured on last day of dosing. The class given is functional. As to conditions: read-out: TGI. A digest of the protocol:
as §2

Data set [16] concerns Mast/stem cell growth factor receptor Kit (Homo sapiens), P10721 [UNDEFINED MUTATION].
The target of data set [17] is Mast/stem cell growth factor receptor Kit (Homo sapiens) (UniProt P10721).
The target is the same in data set [18]. This is another data set of the same source.
The target is the same in data set [19]. The source holds these as a separate data set.
Data set [20] relates to Mast/stem cell growth factor receptor Kit (Homo sapiens), P10721 [D816V].
Sequence of Mast/stem cell growth factor receptor Kit (Homo sapiens), P10721 [D816V] (P10721 whole entry D816V): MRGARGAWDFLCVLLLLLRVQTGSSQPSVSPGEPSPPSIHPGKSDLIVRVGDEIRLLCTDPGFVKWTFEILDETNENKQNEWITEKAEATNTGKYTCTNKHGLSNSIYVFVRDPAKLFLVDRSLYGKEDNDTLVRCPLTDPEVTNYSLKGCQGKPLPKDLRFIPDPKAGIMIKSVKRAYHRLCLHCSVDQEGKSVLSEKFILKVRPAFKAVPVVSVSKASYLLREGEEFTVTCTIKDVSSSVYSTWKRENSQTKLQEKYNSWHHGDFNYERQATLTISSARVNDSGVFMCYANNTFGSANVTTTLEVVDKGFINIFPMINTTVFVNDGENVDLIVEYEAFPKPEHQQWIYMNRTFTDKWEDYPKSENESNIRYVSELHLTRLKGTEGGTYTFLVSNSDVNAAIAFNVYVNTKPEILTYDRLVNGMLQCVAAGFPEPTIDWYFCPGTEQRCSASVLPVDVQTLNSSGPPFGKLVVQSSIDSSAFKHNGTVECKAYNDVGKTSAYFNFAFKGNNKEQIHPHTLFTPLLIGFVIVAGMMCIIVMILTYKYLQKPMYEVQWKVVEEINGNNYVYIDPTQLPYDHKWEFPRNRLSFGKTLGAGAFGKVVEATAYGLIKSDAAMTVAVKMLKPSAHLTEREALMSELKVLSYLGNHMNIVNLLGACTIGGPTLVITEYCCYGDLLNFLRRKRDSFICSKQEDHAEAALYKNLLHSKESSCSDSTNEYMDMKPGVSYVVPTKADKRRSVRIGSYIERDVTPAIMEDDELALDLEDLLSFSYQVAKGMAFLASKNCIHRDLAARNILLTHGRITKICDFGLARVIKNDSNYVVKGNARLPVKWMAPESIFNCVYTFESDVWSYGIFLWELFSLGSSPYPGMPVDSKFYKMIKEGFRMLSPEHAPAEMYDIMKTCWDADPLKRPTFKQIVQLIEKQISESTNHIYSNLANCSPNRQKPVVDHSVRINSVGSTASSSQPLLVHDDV

Sequence of Mast/stem cell growth factor receptor Kit (Homo sapiens) (P10721 whole entry): as the sequence (P10721 whole entry D816V) above, with V816D counted along it
Sequence of Mast/stem cell growth factor receptor Kit (Homo sapiens), P10721 [UNDEFINED MUTATION] (P10721 whole entry, looked up, change not shown): as the sequence (P10721 whole entry D816V) above, with V816D counted along it

Take `COCCOc1cc(F)c2c(Nc3ccc(NC(=O)Cn4cc(C(C)C)nn4)cc3)ncnc2c1`: in data set [1], the solubility (as a rule, the concentration that dissolves in the medium under given conditions) stood at 6 µM (≈ 2.88 µg/mL). Further, the fraction unbound (usually free concentration divided by total concentration) was determined as 0.022 in data set [2] and 0.068 in [3]. The hepatocyte CLint in [4] was < 1 µL/min/1e6 cells. For the same compound, the Vd in data set [5] is 0.7 L/kg. In addition, the half-life (usually the time needed for the level to fall by half in the phase considered) in [6] is 2 h; in data set [9], 4 h. For the same compound, the clearance (usually a measure of how efficiently the substance is removed, as volume per time) in [7] worked out at 8 mL/min/kg; in [8] it was 2 mL/min/kg. Besides, the inhibition entry in the data set with Mus musculus [10], in the data set on Mus musculus [11] and in the data set with Mus musculus [12] was “Active” in each case. The inhibition in vivo at 2 mg/kg in the data set with BaF3 [13] is 5%; in the data set on BaF3 [14], > 100%. Further, the inhibition in vivo at 20 mg/kg with BaF3 [15] is > 100%. Also, the GI50 (usually the concentration that inhibits growth by half) stood at 16 nM in [16]; 2 nM in data set [17]; 22 nM in data set [18]; 1 nM in data set [19]; 971 nM in data set [20].
